Laboratory results taken from PMC3058505 (Hepatology (Baltimore, Md.), 2010).
pKi: −log10 of the molar value. Structures can show the parent of a compound that is named as a salt.

Legend:
replicon cells = assay: Proliferation and cytotoxicity assays; assay type: cell-based, human; details: medium containing 5 or 10% FBS
[1] = test system: HCV NS5A and core protein in NS or FL replicons; assay: Western blot of HCV proteins in NS and FL replicons; assay type: cell-based, hepatitis C virus; details: biliverdin 20 µM, BR 200 µM or FeCl2 100 µM for 24 h; both replicon lines
Summary of the method: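 Log-phase NS (Huh5-15) or FL (Huh7.5 Con1) replicon cells were treated for 24 h. BV and BR were dissolved in 0.2 N NaOH, with vehicle controls. Cells were then lysed and analysed by Western blot with enhanced chemiluminescence detection. Band intensities were quantified by densitometry.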

[2] = test system: HCV replication in Huh7.5FL Con1 replicon; assay: HCV replication in full-length; assay type: cell-based, hepatitis C virus; details: for Relative [HCV] [ΔCΤ]: Huh7.5FL, control = 1.0
Summary of the method: (§1)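 Log-phase replicon cells were incubated overnight with hemin (0, 5, 10 or 20 µM) or control vehicle. Cells were Huh7.5FL (full-length Con1) or Huh5-15NS (subgenomic). Relative HCV RNA was found by real-time RT-PCR with the comparative cycle threshold (ΔCT) method and normalised to vehicle control = 1.0. Each value is the mean of four determinations.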

[3] = test system: HCV replication in Huh5-15NS replicon; assay: HCV replication in non-structural; assay type: cell-based, hepatitis C virus; details: for Relative [HCV] [ΔCΤ]: Huh5-15NS, control = 1.0
Summary of the method: as §1

[4] = test system: J6/JFH infectious HCV in Huh7.5 cells; assay: J6/JFH HCV infection of Huh7.5 cells; assay type: cell-based, hepatitis C virus; details: BV 20–200 µM, 72 h; HCV polyvalent sera immunoreactivity and HCV RNA
Summary of the method: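 Huh7.5 cells were inoculated with infectious J6/JFH HCV and passed. They were then treated with BV at 0, 20 or 200 µM for 72 h. Cells were fixed in absolute methanol, washed in PBS and stained with genotype 2A polyvalent human serum. Detection used an anti-human alkaline phosphatase conjugate and photomicroscopy. HCV RNA was measured by ΔCT real-time RT-PCR, 3–5 determinations per group, mean ± SEM.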

[5] = target: endogenous NS3/4A protease from replicon microsomes (Hepatitis C virus genotype 1b, UniProt Q9WMX2); assay type: biochemical
Chain of endogenous NS3/4A protease from replicon microsomes (Q9WMX2 1027-1657): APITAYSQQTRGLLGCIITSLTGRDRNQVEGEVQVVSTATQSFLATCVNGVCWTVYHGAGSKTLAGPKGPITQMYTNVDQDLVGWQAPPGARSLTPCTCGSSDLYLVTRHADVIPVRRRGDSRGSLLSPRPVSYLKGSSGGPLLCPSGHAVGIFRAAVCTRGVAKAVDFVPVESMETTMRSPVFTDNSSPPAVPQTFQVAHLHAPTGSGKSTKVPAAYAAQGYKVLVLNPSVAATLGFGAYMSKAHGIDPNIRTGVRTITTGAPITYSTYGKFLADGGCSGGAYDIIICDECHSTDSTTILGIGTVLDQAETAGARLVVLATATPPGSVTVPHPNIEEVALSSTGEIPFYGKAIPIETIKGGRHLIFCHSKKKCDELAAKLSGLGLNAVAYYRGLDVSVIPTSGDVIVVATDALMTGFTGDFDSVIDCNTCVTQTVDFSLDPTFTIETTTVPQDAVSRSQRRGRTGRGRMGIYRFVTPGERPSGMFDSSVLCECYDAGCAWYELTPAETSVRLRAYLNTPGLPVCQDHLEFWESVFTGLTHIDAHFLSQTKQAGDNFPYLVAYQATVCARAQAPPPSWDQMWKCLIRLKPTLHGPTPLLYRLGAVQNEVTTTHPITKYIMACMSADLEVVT
Chain of endogenous NS3/4A protease from replicon microsomes (Q9WMX2 1658-1711): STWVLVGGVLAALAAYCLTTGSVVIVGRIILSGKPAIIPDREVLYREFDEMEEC

[6] = test system: HCV replication in FL or NS replicons; assay type: cell-based, hepatitis C virus; details: 50 or 100 µM BV overnight with α-interferon
Summary of the method: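 Cell lines were Huh7.5 cells with full-length Con1 replicons (FL) and Huh5-15 cells with subgenomic replicons (NS). They received α-interferon alone or with BV. BV was dissolved in 0.2 N NaOH, and controls got the same NaOH volume. HCV RNA was measured by real-time RT-PCR using the comparative cycle threshold (ΔCT) method. Values are mean ± SEM of 3 determinations per point.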

[7] = target: HCV NS3/4A protease (recombinant) (Hepatitis C virus genotype 1b, UniProt O92972); assay: SensoLyte 620 HCV Protease Assay with recombinant NS3/4A protease; assay type: biochemical
Chain of HCV NS3/4A protease (recombinant) (O92972 1013-1207, looked up, natural form): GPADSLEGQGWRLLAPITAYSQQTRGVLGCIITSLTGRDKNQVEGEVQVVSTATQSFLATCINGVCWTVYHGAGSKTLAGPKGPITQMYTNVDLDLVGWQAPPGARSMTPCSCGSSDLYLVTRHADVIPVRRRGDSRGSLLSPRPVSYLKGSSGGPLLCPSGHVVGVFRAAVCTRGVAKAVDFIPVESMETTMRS

C=CC1=C(C)/C(=C/c2[nH]c(Cc3[nH]c(/C=C4\NC(=O)C(C)=C4C=C)c(C)c3CCC(=O)O)c(CCC(=O)O)c2C)NC1=O [BR, bilirubin]
Effect on cellular proliferation or toxicity (replicon cells): no effect
Effect on HCV protein expression by Western blot [1]: decreased NS5A

[Cl][Fe][Cl] [FeCl2]
Effect on HCV protein expression by Western blot [1]: decreased NS5A and core protein

hemin [Heme]
Lowest level at which antiviral effect is apparent ([2]; FL replicon, overnight incubation with hemin): 5 µM
Relative [HCV] [ΔCΤ] ([2]; heme 5 uM overnight): 0.22
Relative [HCV] [ΔCΤ] ([2]; heme 10 uM overnight): 0.08
Relative [HCV] [ΔCΤ] ([2]; heme 20 uM overnight): 0.04
Relative [HCV] [ΔCΤ] ([3]; heme 5 uM overnight): 0.27
Relative [HCV] [ΔCΤ] ([3]; heme 10 uM overnight): 0.09
Relative [HCV] [ΔCΤ] ([3]; heme 20 uM overnight): 0.03
Lowest level at which antiviral effect is apparent ([3]; NS replicon, overnight incubation with hemin): 5 µM

C=CC1=C(C)/C(=C/C2=NC(=C\c3[nH]c(/C=C4\NC(=O)C(C)=C4C=C)c(C)c3CCC(=O)O)/C(CCC(=O)O)=C2C)NC1=O [Biliverdin, biliverdin-IX-α hydrochloride]
Effect on Huh7.5 cell infection with J6/JFH [4]: markedly decreased
Inhibition of endogenous NS3/4A protease [5]: potently inhibited
Effect on cellular proliferation or toxicity (replicon cells): no effect
Effect on HCV protein expression by Western blot [1]: decreased NS5A
Effect on α-interferon antiviral activity [6]: clear additive effect
pKi [7]: 6.22
Mode of inhibition of NS3/4A protease ([7]; Lineweaver-Burk plots): mixed competitive and non-competitive inhibition
Effect of BV combined with #25346 on protease activity ([7]; assays in the presence of both BV and #25346): additive effect
